Experimental data reported in PubChem BioAssay.
Calls of active or inactive are those of the source.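 Rule for the calls, unless noted: active = viability at or below 10% of carrier control in both of two separate runs; inconclusive = viability at or below 10% in only one of the two runs; inactive = the rest.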

Tests used:
[1] = reducers of endogenous Her2 protein level, primary screen, SKBR3 breast tumor cells, AlphaScreen, ATP viability (AID 461;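 active = Her2 level under about 52% in both replicate screens, with viability over 70% of control, limit read from the data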;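 for Her2 level: lower value means less Her2 protein in the cells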;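 for viability: percent of carrier control wells set as 100% viability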); conditions: 18-24 h, measured here: SKBR3 viability, ATP luminescence, at 10 µM
[2] = biological target: Receptor tyrosine-protein kinase erbB-2 (Homo sapiens) (UniProt P04626); experiment: as above; conditions: 18-24 h, at 10 µM, stronger effect = lower value
[3] = SK-BR-3 cell growth inhibitors, pilot screen, 24 h, human (AID 572); conditions: SK-BR-3 viability, CellTiter-Glo luminescence, at 10 µM, stronger effect = lower value;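 note: compound exposure lasted between 18 and 24 h rather than exactly 24 h; 100% = carrier-treated control wells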
[4] = HUVEC growth inhibition – cell-based, human, primary screen (AID 575;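 active = viability at or below 30% in both replicate assays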;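 note: 100% = median of untreated cell wells with 0.1% DMSO on each plate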); conditions: HUVEC proliferation, CellTiter-Glo luminescence, 72 h; at 10 µM; stronger effect = lower value
In short: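 Test system: HUVEC primary cells. Quantity: 1250 endothelial cells in each well. Dosing: single-point 10 µM, DMSO 0.1% final. Incubation: 72 h treatment at 37 °C. Measured by: CTG luminescence. Control set: DMSO cell controls and MePR drug controls. Plate: collagen-coated 384-well format.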

[5] = growth inhibitors of H69AR lung tumor, primary screen, human, duplicate replicates (AID 580;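 active = viability at or under a set limit in both replicates, limit being median viability minus 3 SD, cut at about 48% in these data, passing the limit was not always enough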;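 note: 100% = mean luminescence of untreated wells and 0% = no signal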); conditions: H69AR lung tumor cells viability, ATP luminescence, 72 h; at 10 µM; stronger effect = lower value
[6] = reversal of MRP1-mediated doxorubicin resistance, pilot screen, H69AR cells, doxorubicin co-treatment (AID 601;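 active = viability loss from added drug above about 55%, and viability with drug at most 40%, in both replicates, limit read from the data, passing the limit was not always enough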); conditions: CellTiter-Glo, 72 h, at 10 µM; for differential viability (reversal): stronger effect = higher value
[7] = 384-well plate pilot, post-Golgi transport modulator project, inhibition of yeast transport mutant growth (AID 636; in the data active = inhibition above about 31%); conditions: absorbance 615 nm, about 18 h, stronger effect = higher value
[8] = growth suppression of yeast trafficking mutant, preliminary HTS, modulators of trafficking downstream of Golgi apparatus project, 1536-format plate, OD 615 nm (AID 637; in the data active = inhibition above about 30%); conditions: yeast transport mutant growth, absorbance 615 nm, 18 h; stronger effect = higher value
[9] = H69AR cells + 2 uM doxorubicin, measured here: viability with 2 uM doxorubicin, stronger effect = lower value
[10] = H69AR cells, compound alone cytotoxicity

Sequence of Receptor tyrosine-protein kinase erbB-2 (Homo sapiens) (P04626 whole entry, looked up): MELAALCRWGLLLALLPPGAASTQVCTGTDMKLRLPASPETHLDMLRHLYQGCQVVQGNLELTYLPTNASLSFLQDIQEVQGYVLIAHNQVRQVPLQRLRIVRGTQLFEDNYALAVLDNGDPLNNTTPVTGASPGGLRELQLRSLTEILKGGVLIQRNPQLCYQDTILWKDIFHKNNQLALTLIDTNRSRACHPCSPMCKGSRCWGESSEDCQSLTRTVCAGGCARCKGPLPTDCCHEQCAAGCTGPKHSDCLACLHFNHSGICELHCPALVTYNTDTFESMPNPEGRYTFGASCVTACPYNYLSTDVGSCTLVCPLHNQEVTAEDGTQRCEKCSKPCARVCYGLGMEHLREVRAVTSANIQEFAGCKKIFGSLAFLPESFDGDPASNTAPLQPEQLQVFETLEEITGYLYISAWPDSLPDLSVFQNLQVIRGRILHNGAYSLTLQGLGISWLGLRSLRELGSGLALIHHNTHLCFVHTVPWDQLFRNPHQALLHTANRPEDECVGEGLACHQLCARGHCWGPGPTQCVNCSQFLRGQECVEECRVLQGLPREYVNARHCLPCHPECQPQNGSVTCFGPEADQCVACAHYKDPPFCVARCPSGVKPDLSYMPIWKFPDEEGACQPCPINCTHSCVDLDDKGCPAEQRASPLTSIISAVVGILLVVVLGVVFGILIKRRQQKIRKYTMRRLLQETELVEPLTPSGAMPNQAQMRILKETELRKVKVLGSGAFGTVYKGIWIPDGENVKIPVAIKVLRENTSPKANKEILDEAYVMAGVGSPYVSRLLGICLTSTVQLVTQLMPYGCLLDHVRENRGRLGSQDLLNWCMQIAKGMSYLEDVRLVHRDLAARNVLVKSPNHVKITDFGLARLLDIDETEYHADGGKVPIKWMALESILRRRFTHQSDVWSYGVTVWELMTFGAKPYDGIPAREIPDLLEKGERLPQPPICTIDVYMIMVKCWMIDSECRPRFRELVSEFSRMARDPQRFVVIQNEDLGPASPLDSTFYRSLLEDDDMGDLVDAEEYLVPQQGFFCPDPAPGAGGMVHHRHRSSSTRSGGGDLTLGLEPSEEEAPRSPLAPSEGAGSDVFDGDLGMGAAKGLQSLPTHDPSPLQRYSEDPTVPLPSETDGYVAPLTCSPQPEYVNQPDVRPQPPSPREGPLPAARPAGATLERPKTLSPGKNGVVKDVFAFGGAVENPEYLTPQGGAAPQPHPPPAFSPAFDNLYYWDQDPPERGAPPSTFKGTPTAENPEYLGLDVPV

SMILES	viability [1] [%]	Her2 level [2]	viability [3]	viability [4]	viability [5]	differential viability (reversal) ([6]; H69AR cells + 2 uM doxorubicin)	viability [6, 9] [%]	viability [6, 10] [%]	inhibition [7]	inhibition [8]
COc1cc(=O)[nH]c(SCc2c(F)c(F)c(F)c(F)c2F)n1	95	95.5% (inactive)	95% (inactive)	94% (inactive)	91.5% (inactive)	-1.69% (inactive)	93.2	91.5	-5.6% (inactive)	-10% (inactive)
O=C(c1cn(-c2ccccc2)nc1-c1cccs1)N1CCN(c2ccccn2)CC1	101	79.5% (inactive)	101% (inactive)	72.4% (inactive)	45.1% (active)	-40% (inactive)	85.1	45.1	-3.29% (inactive)	-2.38% (inactive)
COc1ccc(-c2onc(C)c2-c2ccccc2)c(O)c1	99.5	73% (inactive)	99.5% (inactive)	79.6% (inactive)	18.5% (active)	-44.4% (inactive)	62.9	18.5	-4.53% (inactive)	0.32% (inactive)
CC(C)CCNC(=O)NC(=O)CSc1nnc(COc2ccccc2Cl)o1	99	80.5% (inactive)	99% (inactive)	81% (inactive)	93% (inactive)	5.9% (inactive)	87.1	93	-2.24% (inactive)	-5.87% (inactive)
CCOC(=O)C1CCCN(C(=O)c2cc(=O)c3ccccc3o2)C1 (stereo not given)	94.5	87% (inactive)	94.5% (inactive)	95.2% (inactive)	97.3% (inactive)	-4.92% (inactive)	102	97.3	-2.89% (inactive)	-0.95% (inactive)
O=C(NCc1ccccc1)C1CCCN1S(=O)(=O)c1cccc2cccnc12 (stereo not given)	94	99.5% (inactive)	94% (inactive)	93% (inactive)	110% (inactive)	15.6% (inactive)	94.4	110	-0.53% (inactive)	-0.98% (inactive)
OCc1cn(-c2ccccc2)nc1-c1ccc2c(c1)OCCO2	93	102% (inactive)	93% (inactive)	70.5% (inactive)	83.9% (inactive)	-4.38% (inactive)	88.3	83.9	-7.95% (inactive)	-4.44% (inactive)
O=c1cc(-c2ccccc2)[nH]c2nc3ccccc3n12	90.5	60.5% (inactive)	90.5% (inactive)	35.5% (inactive)	9.48% (active)	-49.3% (inactive)	58.8	9.48	-2.76% (inactive)	-2.73% (inactive)
CCc1nnc(NC(=O)NCN2C(=O)C3C4C=CC(C4)C3C2=O)s1 (stereo not given)	123	85.5% (inactive)	123% (inactive)	84.4% (inactive)	95.5% (inactive)	1.7% (inactive)	93.8	95.5	-6.44% (inactive)	-5.24% (inactive)
O=C1CC(c2ccc(S(=O)(=O)N3CCN(c4ccccc4)CC3)cc2)CN1 (stereo not given)	96	90% (inactive)	96% (inactive)	93% (inactive)	96.4% (inactive)	1.82% (inactive)	94.6	96.4	-7.3% (inactive)	-10% (inactive)
COCCN(C(=O)c1csnn1)C(C(=O)NC(C)(C)C)c1cccc(OC)c1 (stereo not given)	89.5	91% (inactive)	89.5% (inactive)	120% (inactive)	97.9% (inactive)	0.985% (inactive)	96.9	97.9	-4.4% (inactive)	0% (inactive)
CC(C)Cn1c(N)c(C(=O)COC(=O)c2ccc3c(c2)OCCO3)c(=O)n(C)c1=O	87	102% (inactive)	87% (inactive)	71.3% (inactive)	91.8% (inactive)	-6.76% (inactive)	98.6	91.8	-4.46% (inactive)	0.16% (inactive)
COC(=O)CCC(=O)Nc1cccc(Br)c1	128	85% (inactive)	128% (inactive)	110% (inactive)	101% (inactive)	0.985% (inactive)	100	101	-9.32% (inactive)	-3.65% (inactive)
CC(=O)Nc1cc2c(nc1C)nc(C)n2Cc1ccc(Br)cc1	76	88% (inactive)	76% (inactive)	90% (inactive)	108% (inactive)	12.7% (inactive)	95.3	108	-4.4% (inactive)	0.33% (inactive)
CC(C)CCNC(=O)CCNS(=O)(=O)c1ccc(Cl)cc1	110	95% (inactive)	110% (inactive)	99.7% (inactive)	94.1% (inactive)	-0.295% (inactive)	94.4	94.1	-1.71% (inactive)	-4.03% (inactive)
